According to ChEMBL document CHEMBL5252513, “Identification of a Benzoisoxazoloazepine Inhibitor (CPI-0610) of the Bromodomain and Extra-Terminal (BET) Family as a Candidate for Human Clinical Trials” (J Med Chem, 2016):

Experiments:
[1] = target: T1, Peregrin (Homo sapiens, UniProt P55201); assay: Binding affinity to BRPF1 bromodomain (unknown origin) incubated for 60 mins by TR-FRET assay
T1 sequence (P55201 whole entry): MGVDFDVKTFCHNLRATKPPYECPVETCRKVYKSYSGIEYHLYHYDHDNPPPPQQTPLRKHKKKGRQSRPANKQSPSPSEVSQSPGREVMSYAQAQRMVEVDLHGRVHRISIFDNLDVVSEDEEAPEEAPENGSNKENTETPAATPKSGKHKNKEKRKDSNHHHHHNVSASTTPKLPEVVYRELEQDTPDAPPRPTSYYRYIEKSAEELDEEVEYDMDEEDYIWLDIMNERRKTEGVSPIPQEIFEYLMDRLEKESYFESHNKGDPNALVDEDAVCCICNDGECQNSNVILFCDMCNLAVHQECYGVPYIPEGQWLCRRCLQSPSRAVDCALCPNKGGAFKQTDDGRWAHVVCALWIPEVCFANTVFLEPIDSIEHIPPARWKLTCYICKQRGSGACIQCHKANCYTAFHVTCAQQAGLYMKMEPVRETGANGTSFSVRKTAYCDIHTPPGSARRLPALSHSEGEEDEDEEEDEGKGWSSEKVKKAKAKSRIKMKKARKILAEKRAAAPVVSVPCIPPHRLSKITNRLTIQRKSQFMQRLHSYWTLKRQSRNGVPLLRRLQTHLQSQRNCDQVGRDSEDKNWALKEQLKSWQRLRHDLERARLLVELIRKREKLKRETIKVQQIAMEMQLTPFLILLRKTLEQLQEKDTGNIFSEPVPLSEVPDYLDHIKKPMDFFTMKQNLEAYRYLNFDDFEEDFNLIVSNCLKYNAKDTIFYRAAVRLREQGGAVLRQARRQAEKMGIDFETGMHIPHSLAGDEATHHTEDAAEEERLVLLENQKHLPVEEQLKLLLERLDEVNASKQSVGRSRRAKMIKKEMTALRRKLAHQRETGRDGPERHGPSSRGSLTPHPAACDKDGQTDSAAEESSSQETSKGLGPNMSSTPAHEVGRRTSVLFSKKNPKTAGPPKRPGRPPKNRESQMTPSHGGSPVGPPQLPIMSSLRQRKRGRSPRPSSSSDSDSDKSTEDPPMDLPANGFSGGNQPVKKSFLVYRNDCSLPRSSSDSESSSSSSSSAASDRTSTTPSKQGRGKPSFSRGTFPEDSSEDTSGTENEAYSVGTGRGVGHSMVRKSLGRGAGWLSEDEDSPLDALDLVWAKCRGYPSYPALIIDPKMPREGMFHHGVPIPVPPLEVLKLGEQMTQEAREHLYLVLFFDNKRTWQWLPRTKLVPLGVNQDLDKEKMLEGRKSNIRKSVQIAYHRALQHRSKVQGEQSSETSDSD

[2] = target: T2, ATPase family AAA domain-containing protein 2 (Homo sapiens, UniProt Q6PL18); assay: Displacement of biotinylated JQ1 from ATAD2 bromodomain (unknown origin) incubated for 20 mins by AlphaLISA assay
T2 sequence (Q6PL18 whole entry): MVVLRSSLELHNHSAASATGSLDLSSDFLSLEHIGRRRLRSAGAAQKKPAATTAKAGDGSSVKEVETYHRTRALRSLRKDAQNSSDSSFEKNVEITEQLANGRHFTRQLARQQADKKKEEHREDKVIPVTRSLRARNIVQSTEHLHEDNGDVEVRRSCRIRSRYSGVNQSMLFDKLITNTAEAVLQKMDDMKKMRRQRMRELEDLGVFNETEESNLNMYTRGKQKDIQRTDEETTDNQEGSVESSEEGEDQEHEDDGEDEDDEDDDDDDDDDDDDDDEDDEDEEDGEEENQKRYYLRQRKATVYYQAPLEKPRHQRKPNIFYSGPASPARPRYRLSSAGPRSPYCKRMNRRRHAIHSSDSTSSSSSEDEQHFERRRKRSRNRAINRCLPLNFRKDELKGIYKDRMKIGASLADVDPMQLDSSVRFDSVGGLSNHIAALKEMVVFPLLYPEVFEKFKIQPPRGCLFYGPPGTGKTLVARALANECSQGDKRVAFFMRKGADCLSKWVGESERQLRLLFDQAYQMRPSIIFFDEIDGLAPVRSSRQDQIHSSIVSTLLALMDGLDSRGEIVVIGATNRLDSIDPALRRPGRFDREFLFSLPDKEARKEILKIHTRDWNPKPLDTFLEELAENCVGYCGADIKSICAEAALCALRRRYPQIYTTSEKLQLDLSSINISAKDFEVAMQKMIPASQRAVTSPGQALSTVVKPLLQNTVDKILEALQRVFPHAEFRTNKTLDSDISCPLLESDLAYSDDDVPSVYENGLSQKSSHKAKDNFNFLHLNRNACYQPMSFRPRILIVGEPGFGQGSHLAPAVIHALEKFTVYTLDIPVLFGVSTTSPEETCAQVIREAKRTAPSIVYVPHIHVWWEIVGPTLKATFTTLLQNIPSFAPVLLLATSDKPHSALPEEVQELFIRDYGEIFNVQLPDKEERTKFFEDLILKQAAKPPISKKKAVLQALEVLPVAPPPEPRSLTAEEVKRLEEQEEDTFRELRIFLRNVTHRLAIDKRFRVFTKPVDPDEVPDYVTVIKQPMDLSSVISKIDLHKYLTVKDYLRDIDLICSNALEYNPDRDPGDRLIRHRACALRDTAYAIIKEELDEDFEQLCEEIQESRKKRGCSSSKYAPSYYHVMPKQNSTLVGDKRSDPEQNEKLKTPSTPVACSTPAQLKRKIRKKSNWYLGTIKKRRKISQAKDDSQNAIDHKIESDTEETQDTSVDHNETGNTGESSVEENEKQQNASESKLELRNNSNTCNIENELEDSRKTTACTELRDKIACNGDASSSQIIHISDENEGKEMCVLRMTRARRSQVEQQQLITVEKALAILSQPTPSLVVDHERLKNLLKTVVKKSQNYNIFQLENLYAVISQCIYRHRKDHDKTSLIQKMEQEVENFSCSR

[3] = Intrinsic clearance in mouse liver microsomes; type: ADME, Microsome; conditions: read-out: CLH
[4] = Initial unbound plasma concentration in human patient with progression lymphoma at 300 mg,po QD and measured after 24 hrs; type: ADME; conditions: in vivo
[5] = Clearance in rat assessed as liver blood flow at 1 mg/kg,iv; type: ADME, organism-based; conditions: in vivo
[6] = target: SWI/SNF-related matrix-associated actin-dependent regulator of chromatin subfamily A member 4 (Homo sapiens, UniProt P51532); assay: Displacement of biotinylated JQ1 from BRG1 bromodomain (unknown origin) incubated for 20 mins by AlphaLISA assay
SWI/SNF-related matrix-associated actin-dependent regulator of chromatin subfamily A member 4, sequence (P51532 whole entry): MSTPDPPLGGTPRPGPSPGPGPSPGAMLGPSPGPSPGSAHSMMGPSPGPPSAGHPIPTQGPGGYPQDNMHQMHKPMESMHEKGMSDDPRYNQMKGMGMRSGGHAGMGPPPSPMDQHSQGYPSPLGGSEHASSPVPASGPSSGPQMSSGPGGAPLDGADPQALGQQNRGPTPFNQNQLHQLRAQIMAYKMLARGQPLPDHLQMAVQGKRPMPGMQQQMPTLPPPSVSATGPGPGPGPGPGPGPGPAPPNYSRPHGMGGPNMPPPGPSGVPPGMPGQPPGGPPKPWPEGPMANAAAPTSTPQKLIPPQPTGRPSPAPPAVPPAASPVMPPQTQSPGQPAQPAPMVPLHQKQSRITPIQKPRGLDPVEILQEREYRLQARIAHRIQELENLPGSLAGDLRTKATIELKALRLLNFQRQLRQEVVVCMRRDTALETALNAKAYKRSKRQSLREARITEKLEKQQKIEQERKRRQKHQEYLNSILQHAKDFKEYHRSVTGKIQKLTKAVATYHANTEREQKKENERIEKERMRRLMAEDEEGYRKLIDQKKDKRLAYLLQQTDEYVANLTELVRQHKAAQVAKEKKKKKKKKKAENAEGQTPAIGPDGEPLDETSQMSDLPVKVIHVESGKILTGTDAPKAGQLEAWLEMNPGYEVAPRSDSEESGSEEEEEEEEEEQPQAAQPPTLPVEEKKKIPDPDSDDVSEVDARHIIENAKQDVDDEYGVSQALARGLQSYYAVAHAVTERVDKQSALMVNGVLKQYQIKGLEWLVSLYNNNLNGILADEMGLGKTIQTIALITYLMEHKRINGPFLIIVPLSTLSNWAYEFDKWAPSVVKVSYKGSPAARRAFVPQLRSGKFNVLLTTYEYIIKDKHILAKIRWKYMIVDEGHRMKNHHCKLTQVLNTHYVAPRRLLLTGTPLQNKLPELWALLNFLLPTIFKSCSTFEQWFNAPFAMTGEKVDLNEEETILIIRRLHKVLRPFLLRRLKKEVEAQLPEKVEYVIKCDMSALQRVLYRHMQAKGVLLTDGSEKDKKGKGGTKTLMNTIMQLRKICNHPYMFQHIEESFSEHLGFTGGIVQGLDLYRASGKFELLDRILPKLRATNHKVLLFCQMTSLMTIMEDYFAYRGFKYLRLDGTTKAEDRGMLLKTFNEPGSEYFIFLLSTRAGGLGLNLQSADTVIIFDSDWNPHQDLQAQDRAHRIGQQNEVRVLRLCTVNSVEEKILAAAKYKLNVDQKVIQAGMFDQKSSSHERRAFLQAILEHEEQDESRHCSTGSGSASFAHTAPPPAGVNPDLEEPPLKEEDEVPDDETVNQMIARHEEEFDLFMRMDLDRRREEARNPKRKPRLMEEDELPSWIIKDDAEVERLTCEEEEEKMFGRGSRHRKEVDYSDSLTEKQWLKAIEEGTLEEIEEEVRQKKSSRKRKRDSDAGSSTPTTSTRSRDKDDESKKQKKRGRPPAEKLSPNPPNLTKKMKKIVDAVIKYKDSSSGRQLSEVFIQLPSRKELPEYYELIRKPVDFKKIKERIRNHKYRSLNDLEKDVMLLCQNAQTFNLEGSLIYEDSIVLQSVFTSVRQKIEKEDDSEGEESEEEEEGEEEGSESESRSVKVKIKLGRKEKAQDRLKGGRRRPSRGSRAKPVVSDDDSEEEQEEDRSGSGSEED

[7] = Initial plasma concentration in human patient with progression lymphoma at 300 mg,po QD and measured after 24 hrs; type: ADME; conditions: read-out: C0
How it was run: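 Trough plasma concentration taken as concentration at 24 h after oral dosing, 300 mg cohort, patients with hematologic malignancies.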

[8] = AUC (0 to infinity) in mouse at 10 mg/kg,sc; type: ADME, organism-based; parameters: dose 10 mg/kg, route sc; conditions: in vivo

IC50 [1]: > 20 µM | IC50 [2]: > 80 µM | predicted hepatic clearance [3]: 30 mL/min/kg | C0(unbound) [4]: 11 nM | QH [5]: 36% | IC50 [6]: > 20 µM | concentration at 24 h [7]: 220 nM | AUC(0-inf) [8]: 49 µM·h
SMILES: Cc1noc2c1-c1ccccc1C(c1ccc(Cl)cc1)=N[C@H]2CC(N)=O [PELABRESIB]
